{"source": "ChEMBL document CHEMBL3120063", "about": "“Identification of chromomoric acid C-I as an Nrf2 activator in Chromolaena odorata” (J Nat Prod, 2014)", "key": {"[1]": {"biological_target": "T1, Nuclear factor erythroid 2-related factor 2 (Homo sapiens) (UniProt Q16236)", "T1 sequence (whole entry)": "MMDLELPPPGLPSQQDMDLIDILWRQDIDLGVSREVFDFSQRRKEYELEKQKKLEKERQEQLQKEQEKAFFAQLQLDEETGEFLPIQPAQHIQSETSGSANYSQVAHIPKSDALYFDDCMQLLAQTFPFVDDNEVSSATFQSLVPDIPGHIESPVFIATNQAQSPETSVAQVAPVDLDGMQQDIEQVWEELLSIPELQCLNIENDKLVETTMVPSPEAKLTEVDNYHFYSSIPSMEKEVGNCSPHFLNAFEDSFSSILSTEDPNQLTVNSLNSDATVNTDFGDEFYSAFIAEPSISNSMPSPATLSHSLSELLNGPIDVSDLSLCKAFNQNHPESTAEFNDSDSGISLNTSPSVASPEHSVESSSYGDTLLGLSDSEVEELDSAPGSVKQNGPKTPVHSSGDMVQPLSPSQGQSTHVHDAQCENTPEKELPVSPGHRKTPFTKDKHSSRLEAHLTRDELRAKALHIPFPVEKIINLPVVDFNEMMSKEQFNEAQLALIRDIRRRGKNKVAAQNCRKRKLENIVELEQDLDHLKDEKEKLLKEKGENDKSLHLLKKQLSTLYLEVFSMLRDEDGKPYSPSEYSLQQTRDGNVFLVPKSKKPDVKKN", "assay": "Activation of Nrf2 (unknown origin) expressed in CHO-ARE-Luc cells after 18 hrs by luciferase reporter gene assay", "type": "cell-based", "how_it_was_run": "(§1)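 CHO-ARE-Luc cells, kept in DMEM with 10% FCS, 2 mM glutamine and 4 μg/mL puromycin, were exposed to test agents for 18 h. 0.1% DMSO served as vehicle and 100 nM CDDO-IM as positive control. Luciferase was normalized to cell count (Cell Tracker Green CMFDA) and expressed as fold of DMSO control. Three independent experiments, means + SD. CD = concentration doubling the vehicle response.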"}, "[2]": {"biological_target": "T1, Nuclear factor erythroid 2-related factor 2 (Homo sapiens)", "assay": "Activation of Nrf2 (unknown origin) expressed in CHO-ARE luc cells at 10 to 30 uM after 18 hrs by luciferase reporter gene assay", "type": "cell-based", "how_it_was_run": "as §1"}, "[3]": {"system": "VSMC", "assay": "Antiproliferative activity against human VSMC assessed as inhibition of PDGF-induced cell proliferation at 5 uM incubated for 30 mins prior to PDGF challenge measured after 48 hrs by resazurin-mediated fluorescence assay in presence of protoporphyrin 9", "type": "functional", "how_it_was_run": "(§2)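 Quiescent (serum-starved) VSMC were pretreated 30 min with 0.1% DMSO, compound, or 10 μM tin protoporphyrin IX (HO-1 inhibitor) as indicated, then stimulated 48 h with 20 ng/mL PDGF. After a PBS wash, cells were given 10 μg/mL resazurin in serum-free medium for 45 min; resorufin fluorescence read at ex 535/em 590 nm. Three independent experiments.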"}, "[4]": {"biological_target": "T1, Nuclear factor erythroid 2-related factor 2 (Homo sapiens)", "assay": "Activation of Nrf2 in human VSMC assessed as induction of HO-1 expression at 3 uM after 18 hrs by immunoblotting analysis", "how_it_was_run": "(§3)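 MEF (WT and isogenic Nrf2−/−) or VSMC were seeded at (3–4) × 10⁵ cells/well and treated next day with 0.1% DMSO or compound for 18 h. Total lysates were run on SDS-PAGE and immunoblotted for HO-1, with actin as loading control. HO-1/actin by densitometry relative to vehicle (set at 1). Three independent experiments.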"}, "[5]": {"biological_target": "T1, Nuclear factor erythroid 2-related factor 2 (Homo sapiens)", "assay": "Activation of Nrf2 (unknown origin) expressed in CHO-ARE-Luc cells after 18 hrs by luciferase reporter gene assay in presence of GSH", "type": "cell-based", "how_it_was_run": "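ARE-luciferase assay in CHO-ARE-Luc cells with the medium supplemented with 2 mM glutathione before compound addition. Luciferase read 18 h later, normalized to cell count and given as fold of 0.1% DMSO control. CDDO-IM 100 nM as positive control. Three independent experiments.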"}, "[6]": {"system": "VSMC", "assay": "Antiproliferative activity against human VSMC assessed as inhibition of PDGF-induced cell proliferation at 2 to 5 uM incubated for 30 mins prior to PDGF challenge measured after 48 hrs by resazurin-mediated fluorescence assay", "type": "functional", "how_it_was_run": "as §2"}, "[7]": {"assay": "Inhibition of NF-kappaB (unknown origin) expressed in HEK293 cells co-expressing luc gene after 30 mins by luciferase reporter gene assay", "type": "cell-based", "conditions": "Homo sapiens, HEK293, 0.5 h", "how_it_was_run": "(§4)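 HEK293/NF-κB-luc cells were stained 1 h with 2 μM Cell Tracker Green CMFDA, seeded at 4×10⁴ cells/well overnight, and pretreated 30 min with compound, 0.1% DMSO, or 5 μM parthenolide (positive control). They were then stimulated with 2 ng/mL TNF-α for 4 h and lysed; luminescence (NF-κB) and fluorescence (cell count) were read. n = 3.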"}, "[8]": {"biological_target": "T1, Nuclear factor erythroid 2-related factor 2 (Homo sapiens)", "assay": "Activation of Nrf2 (unknown origin) expressed in CHO-ARE luc cells at 5.2 uM after 18 hrs by luciferase reporter gene assay relative to vehicle-treated control", "type": "cell-based", "how_it_was_run": "as §1"}, "[9]": {"biological_target": "T2, Nuclear factor erythroid 2-related factor 2 (Mus musculus) (UniProt Q60795)", "T2 sequence (whole entry)": "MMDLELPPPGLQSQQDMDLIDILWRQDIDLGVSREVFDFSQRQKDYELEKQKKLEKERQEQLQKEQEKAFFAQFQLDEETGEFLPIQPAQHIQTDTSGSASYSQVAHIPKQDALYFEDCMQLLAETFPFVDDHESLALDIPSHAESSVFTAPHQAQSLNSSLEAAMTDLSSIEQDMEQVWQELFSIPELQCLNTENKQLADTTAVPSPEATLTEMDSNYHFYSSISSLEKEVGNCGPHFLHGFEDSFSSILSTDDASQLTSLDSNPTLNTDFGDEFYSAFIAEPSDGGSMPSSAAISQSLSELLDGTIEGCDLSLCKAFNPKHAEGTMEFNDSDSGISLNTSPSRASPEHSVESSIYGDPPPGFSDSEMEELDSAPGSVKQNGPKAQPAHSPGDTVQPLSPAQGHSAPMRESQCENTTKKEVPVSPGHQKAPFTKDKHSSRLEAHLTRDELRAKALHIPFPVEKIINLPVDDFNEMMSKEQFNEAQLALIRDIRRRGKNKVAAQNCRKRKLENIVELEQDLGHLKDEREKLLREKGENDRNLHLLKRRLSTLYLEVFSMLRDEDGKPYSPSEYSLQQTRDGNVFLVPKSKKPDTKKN", "assay": "Activation of Nrf2 in wild type mouse embryonic fibroblasts assessed as induction of HO-1expression after 18 hrs by immunoblotting analysis", "how_it_was_run": "as §3"}, "[10]": {"assay": "Cytotoxicity against human VSMC at 2 to 5 uM after 48 hrs by LDH assay", "how_it_was_run": "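Quiescent VSMC were treated with compound for 48 h. LDH release, measured with a nonradioactive CytoTox kit, was taken as readout of membrane integrity. Three independent experiments, 0.1% DMSO vehicle.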"}, "[11]": {"biological_target": "T1, Nuclear factor erythroid 2-related factor 2 (Homo sapiens)", "assay": "Activation of Nrf2 (unknown origin) expressed in CHO-ARE luc cells at 10 uM after 18 hrs by luciferase reporter gene assay", "type": "cell-based", "how_it_was_run": "as §1"}, "[12]": {"biological_target": "T2, Nuclear factor erythroid 2-related factor 2 (Mus musculus)", "assay": "Activation of Nrf2 in mouse Nrf2 deficient embryonic fibroblasts assessed as induction of HO-1expression at 10 uM after 18 hrs by immunoblotting analysis", "how_it_was_run": "as §3"}, "[13]": {"system": "HEK293", "assay": "Inhibition of NF-kappaB (unknown origin) expressed in HEK293 cells co-expressing luc gene at 30 uM after 30 mins by luciferase reporter gene assay", "type": "cell-based", "conditions": "Homo sapiens", "how_it_was_run": "as §4"}}, "note": "Calls of active or inactive are those of the source. No cut-off for these calls is given here."}
{"smiles": "CCCCC/C=C/C=C1/C(=O)C=C[C@@H]1C/C=C\\CCCC(=O)O", "values": [{"measurement": "Activity", "setting": "[1]", "result": "Dose-dependent effect"}]}
{"smiles": "O=C1C[C@@H](c2ccc(O)cc2)Oc2cc(O)cc(O)c21", "values": [{"measurement": "Activity", "setting": "[2]", "result": "inactive"}]}
{"smiles": "COc1ccc([C@@H]2CC(=O)c3c(cc(OC)c(OC)c3O)O2)cc1OC", "values": [{"measurement": "Activity", "setting": "[2]", "result": "inactive"}]}
{"smiles": "COc1ccc(-c2cc(=O)c3c(OC)c(OC)c(OC)cc3o2)cc1", "values": [{"measurement": "Activity", "setting": "[2]", "result": "inactive"}]}
{"smiles": "CC/C=C\\C=C1\\C(=O)C=C[C@@H]1CCCCCCCC(=O)O", "values": [{"measurement": "Activity", "setting": "[3]", "result": "inactive"}, {"measurement": "Activity", "setting": "[4]", "result": "Active"}, {"measurement": "Activity", "setting": "[5]", "result": "inactive"}, {"measurement": "inhibition", "setting": "[6]", "result": "Active"}, {"measurement": "IC50", "setting": "[7]", "result": 6.9, "unit": "µM"}, {"measurement": "fold change (FC)", "setting": "[8]", "result": 2}, {"measurement": "Activity", "setting": "[9]", "result": "Dose-dependent effect"}, {"measurement": "Activity", "setting": "[10]", "result": "Non-toxic"}, {"measurement": "Activity", "setting": "[11]", "result": "Active"}, {"measurement": "Activity", "setting": "[12]", "result": "Active"}]}
{"smiles": "CC/C=C\\C=C1/C(=O)C=C[C@@H]1CCCCCCCC(=O)O", "values": [{"measurement": "inhibition", "setting": "[13]", "result": "Active"}]}
{"smiles": "COc1ccc(-c2oc3cc(O)cc(O)c3c(=O)c2O)cc1", "values": [{"measurement": "Activity", "setting": "[2]", "result": "inactive"}]}
{"smiles": "COc1ccc([C@@H]2CC(=O)c3c(O)cc(O)cc3O2)cc1O", "values": [{"measurement": "Activity", "setting": "[2]", "result": "inactive"}]}
{"smiles": "COc1cc(O)c2c(c1)O[C@H](c1ccc(O)cc1)[C@@H](O)C2=O", "values": [{"measurement": "Activity", "setting": "[2]", "result": "inactive"}]}
{"smiles": "COc1ccc(-c2oc3cc(O)c(OC)c(O)c3c(=O)c2O)cc1", "values": [{"measurement": "Activity", "setting": "[2]", "result": "inactive"}]}
{"smiles": "COc1cc(O)c2c(=O)c(O)c(-c3ccc(OC)c(O)c3)oc2c1", "values": [{"measurement": "Activity", "setting": "[2]", "result": "inactive"}]}
{"smiles": "COc1ccc(-c2cc(=O)c3c(O)c(OC)c(O)cc3o2)cc1", "values": [{"measurement": "Activity", "setting": "[2]", "result": "inactive"}]}
{"smiles": "CC/C=C\\CC1C(=O)C=C/C1=C/CCCCCCC(=O)O", "note": "(stereo not drawn)", "values": [{"measurement": "inhibition", "setting": "[13]", "result": "Active"}]}
{"smiles": "CC/C=C\\CC1C(=O)C=C/C1=C\\CCCCCCC(=O)O", "note": "(stereo not drawn)", "values": [{"measurement": "inhibition", "setting": "[13]", "result": "Active"}]}
{"smiles": "COc1ccc(-c2cc(=O)c3c(O)cc(O)cc3o2)cc1", "values": [{"measurement": "Activity", "setting": "[2]", "result": "inactive"}]}
{"smiles": "COc1ccc([C@@H]2CC(=O)c3c(cc(O)c(OC)c3O)O2)cc1O", "values": [{"measurement": "Activity", "setting": "[2]", "result": "inactive"}]}
{"smiles": "O=c1c(O)c(-c2ccc(O)cc2)oc2cc(O)cc(O)c12", "values": [{"measurement": "Activity", "setting": "[2]", "result": "inactive"}]}
{"smiles": "CC/C=C\\C[C@H]1C(=O)C=C[C@@H]1CCCCCCCC(=O)O", "values": [{"measurement": "inhibition", "setting": "[13]", "result": "Active"}]}
{"smiles": "COc1ccc(-c2cc(=O)c3c(O)c(OC)c(OC)cc3o2)cc1", "values": [{"measurement": "Activity", "setting": "[2]", "result": "inactive"}]}
